One block for each compound: values may come before it. Activity calls are given as the source filed them. No cut-off for these calls is given here.
Assays:
[1] = system: Canis familiaris; test: Acid antisecretory activity against pentagastrin-stimulated Heidenhain pouch dogs at a dose of 10 mg/kg after intravenous administration; type: functional, Canis lupus familiaris
Procedure, shortened: (§1)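 Pentagastrin was infused iv into a leg vein of fasted, conscious Heidenhain pouch dogs to give near-maximal acid output. Juice was collected every 30 min, ten collections in all, and acid was titrated (1.0 mL to pH 7.4, 0.1 N NaOH). The single iv dose was given at 90 min. Percent inhibition was the lowest post-dose acid output compared with the mean output just before dosing.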

[2] = target: Histamine H2 receptor (Cavia porcellus) (UniProt P47747); test: Antagonistic activity against histamine H2 receptor from guinea pig atrium; activity KB (Dissociation Constant) is negative; type: functional, tissue-based; settings: Cardiac atrium
Histamine H2 receptor (Cavia porcellus), sequence (P47747 whole entry): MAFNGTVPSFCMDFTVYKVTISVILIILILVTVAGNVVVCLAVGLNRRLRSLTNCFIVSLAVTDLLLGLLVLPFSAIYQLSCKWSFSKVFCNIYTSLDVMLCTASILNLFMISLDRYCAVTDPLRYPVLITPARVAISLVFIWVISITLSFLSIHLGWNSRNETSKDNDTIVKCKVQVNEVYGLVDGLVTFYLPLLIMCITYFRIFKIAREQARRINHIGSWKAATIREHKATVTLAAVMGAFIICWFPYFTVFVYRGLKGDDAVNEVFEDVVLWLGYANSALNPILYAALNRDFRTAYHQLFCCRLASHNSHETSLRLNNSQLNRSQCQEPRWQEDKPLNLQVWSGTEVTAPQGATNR

[3] = system: Canis familiaris; test: Acid antisecretory activity against pentagastrin-stimulated Heidenhain pouch dogs at a dose of 25 mg/kg after intravenous administration; type: functional, Canis lupus familiaris; procedure, shortened: as §1
[4] = system: Canis familiaris; test: Acid antisecretory activity against pentagastrin-stimulated Heidenhain pouch dogs at a dose of 23 mg/kg after intravenous administration; type: functional, Canis lupus familiaris; procedure, shortened: as §1
[5] = target: Histamine H2 receptor (Cavia porcellus) (UniProt P47747); test: Antagonistic activity against histamine H2 receptor from guinea pig atrium; type: functional, tissue-based; settings: Cardiac atrium
[6] = target: Histamine H1 receptor (Cavia porcellus) (UniProt P31389); test: Relative antagonistic activity against Histamine H1 receptor
Histamine H1 receptor (Cavia porcellus), sequence (P31389 whole entry): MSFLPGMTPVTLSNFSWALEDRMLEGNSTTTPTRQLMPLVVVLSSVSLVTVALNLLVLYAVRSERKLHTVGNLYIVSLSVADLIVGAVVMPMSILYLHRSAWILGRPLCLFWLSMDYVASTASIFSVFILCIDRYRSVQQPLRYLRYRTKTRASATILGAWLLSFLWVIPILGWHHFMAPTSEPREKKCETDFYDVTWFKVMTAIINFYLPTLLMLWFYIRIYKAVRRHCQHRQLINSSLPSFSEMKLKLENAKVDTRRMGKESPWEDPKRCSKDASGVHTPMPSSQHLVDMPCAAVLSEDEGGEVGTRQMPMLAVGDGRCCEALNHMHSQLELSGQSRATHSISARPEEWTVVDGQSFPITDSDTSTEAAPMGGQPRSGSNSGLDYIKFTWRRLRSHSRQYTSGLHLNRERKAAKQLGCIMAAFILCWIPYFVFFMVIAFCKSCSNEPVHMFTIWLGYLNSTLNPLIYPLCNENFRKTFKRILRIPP

[7] = Log distribution coefficient between 1-octanol and aqueous buffer at pH of 9.2.; type: physicochemical; settings: 1-octanol/aqueous buffer, pH 9.2
[8] = system: Canis familiaris; test: Acid antisecretory activity against pentagastrin-stimulated Heidenhain pouch dogs after intravenous administration; type: functional; settings: Canis lupus familiaris, read-out: ID50 (the source's name)
Procedure, shortened: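 Fasted, unanesthetized Heidenhain pouch dogs received a continuous pentagastrin infusion into a superficial leg vein at a near-maximal acid-stimulating dose. Gastric juice was collected at 30-min intervals, ten collections per dog. Acid was titrated on 1.0 mL to pH 7.4 with 0.1 N NaOH. Compound or vehicle was given iv at 90 min. ID50 came from linear regression of log dose on percent inhibition in n dogs.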

[9] = Log distribution coefficient between 1-octanol and aqueous buffer at pH of 7.4.; type: physicochemical; settings: 1-octanol/aqueous buffer, pH 7.4
[10] = system: Canis familiaris; test: Acid antisecretory activity against pentagastrin-stimulated Heidenhain pouch dogs at a dose of 5 mg/kg after intravenous administration; type: functional, Canis lupus familiaris; procedure, shortened: as §1
[11] = pKa ([…] constant) value at a physiological pH of 7.4; type: physicochemical; settings: pH 7.4
Procedure, shortened: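 Ionisation constants taken as the observed pH1/2 from titration at 23 °C. The dihydrochloride salts were titrated in water, and the free bases in 1:1 methanol–water.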

[12] = Log distribution coefficient between 1-octanol and aqueous buffer at specified pH of 9.2.; settings: 1-octanol/aqueous buffer, pH 9.2
[13] = target: Histamine H1 receptor (Cavia porcellus) (UniProt P31389); test: Relative antagonistic activity against Histamine H1 receptor, NA is Inactive

Compound: Nc1n[nH]c(Cc2ccncc2)n1
Max inhibition [1]: 26% | KB [2]: inactive | Max inhibition [3]: 30%

Compound: c1ccc(CN(CC2=NCCN2)c2ccccc2)cc1
Relative activity [6]: > 1

Compound: c1ccc(CN(Cc2c[nH]cn2)c2ccccc2)cc1
Relative activity [6]: > 0.5

Compound: Nc1cc(-c2n[nH]c(N)n2)ccn1
Kb [5]: 2220 nM | logD [7]: -0.06 | ED50 [8]: 2.35 mg/kg | logD [9]: 0.11

Compound: c1ccc(CN(CCc2c[nH]cn2)Cc2ccccc2)cc1
Relative activity [6]: 0.01

Compound: Nc1n[nH]c(Cc2cccnc2)n1
Max inhibition [1]: 0% | KB [2]: inactive

Compound: CN/C(=N\CCSCc1nc[nH]c1C)NC#N [CIMETIDINE]
pKa [11]: 7.02 | logD [12]: 0.54 | logD [7]: 0.4 | ED50 [8]: 1.02 mg/kg

Compound: CN(C)CCN(Cc1ccccc1)c1ccccc1
Relative activity [6]: 1

Compound: CN(C)CCN(Cc1ccccc1)Cc1ccccc1
Activity [13]: inactive

Compound: CCNc1cc(-c2n[nH]c(N)n2)ccn1
Kb [5]: 235 nM | logD [7]: 0.97 | ED50 [8]: 0.87 mg/kg | logD [9]: 1.13

Now from value to compound, other results behind:

KB [2]: inactive
Compound: Nc1n[nH]c(-c2cccnc2)n1
Max inhibition [1]: 22% | Max inhibition [3]: 11%

Kb [5]: 41900 nM
Compound: Nc1n[nH]c(-c2ccncc2)n1
Max inhibition [4]: 73% | Max inhibition [1]: 43%

KB [2]: inactive
Compound: Nc1n[nH]c(-c2ccccn2)n1
Max inhibition [1]: 0% | Max inhibition [10]: 0%

KB [2]: inactive
Compound: Nc1n[nH]c(Cc2ccccn2)n1
Max inhibition [1]: 0% | Max inhibition [10]: 18%

— ChEMBL document CHEMBL1122301, “Bioisosteric design of conformationally restricted pyridyltriazole histamine H2-receptor antagonists” (J Med Chem, 1983)
